This is an account of results in the array DNA melting data of Ke et al. (doi:10.1101/2024.01.08.574731).

A short description of data set [1]: folding enthalpy; higher = less favourable; fluorescence melt of hairpins on a sequencing array, two-state fit. Conditions: sodium 0.088 M. The procedure, abridged:
(§1)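 Melting temperature and folding enthalpy were obtained by bootstrapped two-state fitting. Fits used Cy3 fluorescence of library hairpins with annealed Cy3 and quencher oligos on a sequenced MiSeq flow cell, imaged in 50 mM Na-HEPES pH 8.0, 25 mM NaCl in 2.5 °C steps up to 60 °C and normalised to pre-quench Cy3 and control constructs. Four replicates were combined by inverse-variance weighting, and fitted temperatures were raised by 9.35 °C to match UV melts.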

Data set [2] is described as follows: melting temperature; fluorescence melt of hairpins on a sequencing array, two-state fit, raised by 9.35 °C to match UV melts. The settings on record: sodium 0.088 M. The procedure, abridged: as §1

Regarding GTCGTGGGAAACTACGAC (((((.(....).))))), the folding enthalpy in data set [1] is -37.3 kcal/mol. Also, the Tm in data set [2] was determined as 53.9 °C.

Regarding GTCGTTCGAAAGAAAGAC (((.(((....))).))), the folding enthalpy in data set [1] was -31.2 kcal/mol. In data set [2], the Tm worked out at 47.8 °C.

Turning to GTCTAACCGAAAGGTGAC (((..(((....)))))), the folding enthalpy in data set [1] is -17.6 kcal/mol. Further, the Tm in data set [2] was 42.2 °C.

Take GTCTACCGAAAGGTCGAC (((.(((....))).))): in data set [1], the folding enthalpy was -33.9 kcal/mol. Besides, the Tm in data set [2] worked out at 48.7 °C.

As for GTCTACCGAAAGGTTGAC (((.(((....))).))), the folding enthalpy in data set [1] was -40.5 kcal/mol. For the same sequence, in data set [2], the Tm was 52.6 °C.

For the sequence GTCTACGAAAGTAGGAC ((((((....))).))), the folding enthalpy in data set [1] was -16.5 kcal/mol. Moreover, the Tm in data set [2] was 44 °C.

On to GTCTACGAAAGTAGTGAC ((((((....)))..))), for which the folding enthalpy in data set [1] was -14.3 kcal/mol. The Tm in data set [2] stood at 33.4 °C.

In the case of GTCTACGAAAGTATTGAC ((((((....)))..))), in data set [1], the folding enthalpy was -19.5 kcal/mol. For the same sequence, in data set [2], the Tm amounted to 30.2 °C.

As for GTCTACGCGAAAGCGGAC (((..(((....)))))), the folding enthalpy in data set [1] is -12.7 kcal/mol. Also, the Tm in data set [2] worked out at 41.3 °C.

On to GTCTAGCGAAAGCTCGAC (((.(((....))).))), for which the folding enthalpy in data set [1] was -28.2 kcal/mol. In data set [2], the Tm turned out to be 50 °C.

As for GTCTAGCGAAAGCTGAC (((.(((....)))))), in data set [1], the folding enthalpy was -21.1 kcal/mol. In addition, the Tm in data set [2] was 50.5 °C.

For the sequence GTCTATCGAAAGATGGAC (((.(((....))).))), the folding enthalpy in data set [1] was -30.9 kcal/mol. Besides, in data set [2], the Tm worked out at 51.7 °C.

As for GTCTATGGAAACATAGGC (.(((((....))))).), the folding enthalpy in data set [1] was -30.7 kcal/mol. Moreover, in data set [2], the Tm is 44 °C.

For the sequence GTCTCACGAAAGTGGAC (((.(((....)))))), in data set [1], the folding enthalpy was -20.7 kcal/mol. The Tm in data set [2] is 47.2 °C.

For GTCTCATCGAAAGATGAC (((..(((....)))))), the folding enthalpy in data set [1] is -10.9 kcal/mol. Further, in data set [2], the Tm came to 35.4 °C.

In the case of GTCTCCCCGAAAGGGGAC (((..(((....)))))), the folding enthalpy in data set [1] was -7.01 kcal/mol. In addition, in data set [2], the Tm is 37.8 °C.

Regarding GTCTCCGAAAGGATAGAC ((((((....)))..))), in data set [1], the folding enthalpy was -23.8 kcal/mol. Also, in data set [2], the Tm is 41 °C.

Take GTCTCCGGAAACGAAGAC ((((.((....)).)))): in data set [1], the folding enthalpy is -25.9 kcal/mol. For the same sequence, the Tm in data set [2] was determined as 41.9 °C.

Turning to GTCTCCGGAAACGGGGAC (((.(((....))).))), the folding enthalpy in data set [1] was -41.1 kcal/mol. In data set [2], the Tm came to 57.7 °C.

In the case of GTCTCGGGAAACTGAGGC (.(((.(....).))).), the folding enthalpy in data set [1] is -30.8 kcal/mol. In addition, the Tm in data set [2] worked out at 38.8 °C.

Consider GTCTCTGGAAACAGGGAC (((.(((....))).))), for which the folding enthalpy in data set [1] is -27.4 kcal/mol. Also, the Tm in data set [2] amounted to 48.9 °C.

As for GTCTCTGGAAACGGAGAC (((((.(....).))))), the folding enthalpy in data set [1] was -34.7 kcal/mol. Moreover, in data set [2], the Tm came out at 50.8 °C.

Regarding GTCTCTTCGAAAGAAGAC (((..(((....)))))), the folding enthalpy in data set [1] is -9.3 kcal/mol. Further, the Tm in data set [2] is 32 °C.

In the case of GTCTGAGGAAACTCAGGC (.(((((....))))).), the folding enthalpy in data set [1] is -32.2 kcal/mol. For the same sequence, the Tm in data set [2] was found to be 49.5 °C.

With GTCTGCGAAAGCAAAGAC ((((((....)))..))), the folding enthalpy in data set [1] is -19.1 kcal/mol. Besides, in data set [2], the Tm is 50.1 °C.

For GTCTGCGAAAGCAACGAC ((((((....)))..))), the folding enthalpy in data set [1] was -13.1 kcal/mol. Moreover, in data set [2], the Tm was 44.9 °C.

Take GTCTGCGAAAGCAAGGAC ((((((....)))..))): the folding enthalpy in data set [1] was -17.5 kcal/mol. Moreover, the Tm in data set [2] came out at 43.2 °C.

Consider GTCTGCGAAAGCAATGAC ((((((....)))..))), for which the folding enthalpy in data set [1] is -16.8 kcal/mol. In addition, the Tm in data set [2] was found to be 39.3 °C.

With GTCTGCGAAAGCACGGAC ((((((....)))..))), in data set [1], the folding enthalpy is -15.2 kcal/mol. In data set [2], the Tm worked out at 38.9 °C.

GTCTGCGGAAACGTGGAC (((..((....))..))): in data set [1], the folding enthalpy was -32.4 kcal/mol. Further, in data set [2], the Tm is 47.5 °C.
